Measurements as given in ChEMBL document CHEMBL3792365, “Dioxol and dihydrodioxin analogs of 2- and 3-phenylacetonitriles as potent anti-cancer agents with nanomolar activity against a variety of human cancer cells” (2016).
Active and inactive are the calls of the source. The calls are words filed in the database; no cut-off is given here.

Legend:
[1] = Growth inhibition of human HCT116 cells after 48 hrs by sulforhodamine B assay; format: functional; conditions: HCT-116, 48 h
Procedure, shortened: (§1)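 Five-dose testing against a 60-line human tumor cell panel. GI50 is the drug concentration giving a 50% reduction in net protein increase relative to untreated control cells.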

A498 = assay: Growth inhibition of human A498 cells after 48 hrs by sulforhodamine B assay; format: functional; conditions: A498, 48 h; procedure, shortened: as §1
Tubulin (Homo sapiens) [2] = target: T1, Tubulin (Homo sapiens) (UniProt P68371+Q9H4B7+P0DPH7+P68366+Q13509+Q71U36+P04350+Q3ZCM7+P07437+P68363+Q9BQE3+Q6PEY2+Q13885+Q9BVA1+Q9BUF5); assay: Induction of tubulin depolymerization (unknown origin) in slow phase assessed as depolymerization rate at 10 uM (reference value: 1.3 +/- 0.1 10^-5AU/sec); format: protein-complex assay
[3] = Growth inhibition of human SNB75 cells after 48 hrs by sulforhodamine B assay; format: functional; conditions: SNB-75, 48 h
Procedure, shortened: (§2)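 Five-dose concentration series run across a panel of 60 human tumour cell lines. GI50 is taken as the drug concentration giving a 50% reduction in net protein increase relative to untreated control cells.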

SK-MEL-5 = assay: Growth inhibition of human SK-MEL-5 cells after 48 hrs by sulforhodamine B assay; format: functional; conditions: SK-MEL-5, 48 h; procedure, shortened: as §2
[4] = Growth inhibition of human HCC2998 cells after 48 hrs by sulforhodamine B assay; format: functional; conditions: HCC 2998, 48 h; procedure, shortened: as §1
[5] = Growth inhibition of human SF295 cells after 48 hrs by sulforhodamine B assay; format: functional; conditions: SF-295, 48 h; procedure, shortened: as §2
U-251 = assay: Growth inhibition of human U251 cells after 48 hrs by sulforhodamine B assay; format: functional; conditions: U-251, 48 h; procedure, shortened: as §2
Tubulin (Homo sapiens) [6] = target: T1, Tubulin (Homo sapiens); assay: Inhibition of tubulin polymerization (unknown origin) in rapid phase; format: protein-complex assay
Tubulin (Homo sapiens) [7] = target: T1, Tubulin (Homo sapiens); assay: Induction of tubulin depolymerization (unknown origin) in slow phase assessed as depolymerization rate at 100 uM (reference value: 1.3 +/- 0.1 10^-5AU/sec); format: protein-complex assay
ACHN = assay: Growth inhibition of human ACHN cells after 48 hrs by sulforhodamine B assay; format: functional; procedure, shortened: as §1
[8] = Growth inhibition of human SW620 cells after 48 hrs by sulforhodamine B assay; format: functional; conditions: SW-620, 48 h; procedure, shortened: as §2
[9] = Growth inhibition of human NCI-ADR-RES cells after 48 hrs by sulforhodamine B assay; format: functional; procedure, shortened: as §2
Tubulin (Homo sapiens) [10] = target: T1, Tubulin (Homo sapiens); assay: Inhibition of tubulin polymerization (unknown origin) in rapid phase assessed as polymerization rate at 10 uM (reference value: 8.6 +/- 0.4 x 10^-4AU/sec); format: protein-complex assay
A549 = assay: Growth inhibition of human A549/ATCC cells after 48 hrs by sulforhodamine B assay; format: functional; conditions: A549, 48 h; procedure, shortened: as §1
MCF7 = assay: Growth inhibition of human MCF7 cells after 48 hrs by sulforhodamine B assay; format: functional; conditions: MCF7, 48 h; procedure, shortened: as §1
[11] = Growth inhibition of human HOP92 cells after 48 hrs by sulforhodamine B assay; format: functional; conditions: HOP-92, 48 h; procedure, shortened: as §1
Tubulin (Homo sapiens) [12] = target: T1, Tubulin (Homo sapiens); assay: Inhibition of tubulin polymerization (unknown origin) in rapid phase assessed as polymerization rate at 100 uM (reference value: 8.6 +/- 0.4 x 10^-4AU/sec); format: protein-complex assay
[13] = Growth inhibition of human LOXIMVI cells after 48 hrs by sulforhodamine B assay; format: functional; conditions: LOX IMVI; procedure, shortened: as §1
[14] = Growth inhibition of human HOP62 cells after 48 hrs by sulforhodamine B assay; format: functional; conditions: HOP-62, 48 h; procedure, shortened: as §1
[15] = Growth inhibition of human OVCAR3 cells after 48 hrs by sulforhodamine B assay; format: functional; conditions: OVCAR-3, 48 h; procedure, shortened: as §2
SR = assay: Growth inhibition of human SR cells after 48 hrs by sulforhodamine B assay; format: functional; procedure, shortened: as §2
[16] = Growth inhibition of human IGROV1 cells after 48 hrs by sulforhodamine B assay; format: functional; conditions: IGROV-1, 48 h; procedure, shortened: as §1
[17] = Growth inhibition of human DU145 cells after 48 hrs by sulforhodamine B assay; format: functional; conditions: DU-145, 48 h; procedure, shortened: as §1
786-0 = assay: Growth inhibition of human 786-0 cells after 48 hrs by sulforhodamine B assay; format: functional; conditions: 786-0, 48 h; procedure, shortened: as §1
Tubulin (Homo sapiens) [18] = target: T1, Tubulin (Homo sapiens); assay: Induction of tubulin depolymerization (unknown origin) in slow phase; format: protein-complex assay
SK-MEL-2 = assay: Growth inhibition of human SK-MEL-2 cells after 48 hrs by sulforhodamine B assay; format: functional; conditions: SK-MEL-2, 48 h; procedure, shortened: as §2
HT-29 = assay: Growth inhibition of human HT-29 cells after 48 hrs by sulforhodamine B assay; format: functional; conditions: HT-29, 48 h; procedure, shortened: as §1
K562 = assay: Growth inhibition of human K562 cells after 48 hrs by sulforhodamine B assay; format: functional; conditions: K562, 48 h; procedure, shortened: as §1
Tubulin (Homo sapiens) [19] = target: T1, Tubulin (Homo sapiens); assay: Induction of tubulin depolymerization (unknown origin) in slow phase assessed as depolymerization rate at 10 to 100 uM; format: protein-complex assay
Tubulin (Homo sapiens) [20] = target: T1, Tubulin (Homo sapiens); assay: Inhibition of tubulin polymerization (unknown origin) in rapid phase assessed as polymerization rate at 10 to 100 uM; format: protein-complex assay

| SMILES | GI50 [1] | GI50 (A498) | GI50 (SK-MEL-5) | GI50 [4] | GI50 [5] | GI50 (U-251) | GI50 (ACHN) | GI50 [8] | GI50 [9] | GI50 (A549) | GI50 (MCF7) | GI50 [11] | GI50 [13] | GI50 [14] | GI50 [15] | GI50 (SR) | GI50 [16] | GI50 [17] | GI50 (786-0) | GI50 (SK-MEL-2) | further results |
| --- | --- | --- | --- | --- | --- | --- | --- | --- | --- | --- | --- | --- | --- | --- | --- | --- | --- | --- | --- | --- | --- |
| COc1cc(/C(C#N)=C/c2ccc3c(c2)OCCO3)cc(OC)c1OC | 30 nM | 30 nM | 30 nM | 140 nM | 20 nM | 50 nM | 80 nM | 40 nM | 30 nM | 60 nM | 40 nM | 120 nM | 60 nM | 50 nM | 40 nM | 60 nM | 630 nM | 130 nM | 40 nM | – | Activity (Tubulin (Homo sapiens) [2]): 1.6 ×10⁻⁵ AU/sec; GI50 [3]: 30 nM; inhibition (Tubulin (Homo sapiens) [6]): Dose-dependent effect; Activity (Tubulin (Homo sapiens) [7]): 3.2 ×10⁻⁵ AU/sec; Activity (Tubulin (Homo sapiens) [10]): 6.9 ×10⁻⁴ AU/sec; Activity (Tubulin (Homo sapiens) [12]): 2 ×10⁻⁴ AU/sec; Activity (Tubulin (Homo sapiens) [18]): Dose-dependent effect |
| COc1ccc(/C=C(\C#N)c2ccc3c(c2)OCO3)c2ccccc12 | 2410 nM | 410 nM | 1520 nM | 5420 nM | 1910 nM | 2710 nM | 4240 nM | 720 nM | 1650 nM | 2650 nM | 610 nM | 12000 nM | 3960 nM | 2140 nM | 3040 nM | 5440 nM | 4070 nM | 3490 nM | 4380 nM | 2900 nM | GI50 [3]: 1140 nM; GI50 (HT-29): 1600 nM; GI50 (K562): 530 nM |
| COc1ccc(/C(C#N)=C/c2ccc3c(c2)OCCO3)cc1OC | 2710 nM | 1350 nM | 840 nM | 8850 nM | 2490 nM | 3970 nM | 7610 nM | 1040 nM | 1520 nM | 4120 nM | 860 nM | 9640 nM | 4920 nM | 2980 nM | 2160 nM | 930 nM | 9400 nM | 4690 nM | 3880 nM | 1840 nM | GI50 [3]: 2160 nM |
| COc1ccc(/C=C(\C#N)c2ccc3c(c2)OCO3)c(OC)c1 | 2680 nM | 1330 nM | 2580 nM | 11900 nM | 1750 nM | – | 4920 nM | 1230 nM | 2410 nM | 2650 nM | 850 nM | 7420 nM | 5330 nM | 3300 nM | 3100 nM | 530 nM | 8800 nM | 3620 nM | 4930 nM | 720 nM | GI50 (HT-29): 710 nM; GI50 (K562): 390 nM |
| COc1ccc(/C=C(\C#N)c2ccc3c(c2)OCO3)cc1 | 220 nM | 200 nM | 210 nM | 5260 nM | 200 nM | 430 nM | 520 nM | 120 nM | 80 nM | 270 nM | 80 nM | 4220 nM | 570 nM | 300 nM | 270 nM | 50 nM | 3600 nM | 590 nM | 18900 nM | 210 nM | Activity (Tubulin (Homo sapiens) [2]): 1.8 ×10⁻⁵ AU/sec; Activity (Tubulin (Homo sapiens) [7]): 2 ×10⁻⁵ AU/sec; Activity (Tubulin (Homo sapiens) [10]): 8 ×10⁻⁴ AU/sec; GI50 (HT-29): 60 nM; GI50 (K562): 40 nM; Activity (Tubulin (Homo sapiens) [12]): 8.9 ×10⁻⁴ AU/sec |
| COc1ccc(/C(C#N)=C/c2ccc3c(c2)OCCO3)cc1 | 6330 nM | > 100000 nM | 3540 nM | 7780 nM | 10600 nM | > 100000 nM | > 100000 nM | 3930 nM | 4450 nM | 21700 nM | 3010 nM | > 100000 nM | – | > 100000 nM | 37100 nM | 2760 nM | > 100000 nM | > 100000 nM | 35800 nM | 36800 nM | GI50 [3]: 21900 nM |
| N#C/C(=C\c1cccc2ccccc12)c1ccc2c(c1)OCO2 | 3720 nM | 1170 nM | 3200 nM | 11000 nM | 2960 nM | 3850 nM | 4520 nM | 3720 nM | 2520 nM | 5000 nM | 1990 nM | 4550 nM | 4220 nM | 3770 nM | 4180 nM | 1600 nM | 5950 nM | 6940 nM | 5620 nM | 3180 nM | GI50 [3]: 2450 nM; GI50 (HT-29): 3020 nM; GI50 (K562): 790 nM |
| N#C/C(=C\c1cc2ccccc2s1)c1ccc2c(c1)OCO2 | 40 nM | 30 nM | 60 nM | 270 nM | 40 nM | 60 nM | 60 nM | 50 nM | 40 nM | 90 nM | 90 nM | 17000 nM | 50 nM | 70 nM | 40 nM | 30 nM | 90 nM | 210 nM | 880 nM | 40 nM | GI50 [3]: 20 nM; Activity (Tubulin (Homo sapiens) [19]): inactive; GI50 (HT-29): 30 nM; GI50 (K562): 40 nM; inhibition (Tubulin (Homo sapiens) [20]): inactive |
